According to ChEMBL document CHEMBL5357039, “Physicochemical characterization of B-hydroxyphenyl phosphine borane derivatives and their evaluation as nuclear estrogen receptor ligands” (RSC Med Chem, 2024):
Activity calls are given as the source filed them. The rule behind the calls is not given here.

Legend:
[1] = target: T1, Estrogen receptor (Homo sapiens) (UniProt P03372); assay: (§1) Agonist activity at human ERalpha expressed in HEK293 cells assessed as increase in […] activity incubated for 24 hrs by luciferase based microplate reader assay; assay type: cell-based
T1 sequence (whole entry): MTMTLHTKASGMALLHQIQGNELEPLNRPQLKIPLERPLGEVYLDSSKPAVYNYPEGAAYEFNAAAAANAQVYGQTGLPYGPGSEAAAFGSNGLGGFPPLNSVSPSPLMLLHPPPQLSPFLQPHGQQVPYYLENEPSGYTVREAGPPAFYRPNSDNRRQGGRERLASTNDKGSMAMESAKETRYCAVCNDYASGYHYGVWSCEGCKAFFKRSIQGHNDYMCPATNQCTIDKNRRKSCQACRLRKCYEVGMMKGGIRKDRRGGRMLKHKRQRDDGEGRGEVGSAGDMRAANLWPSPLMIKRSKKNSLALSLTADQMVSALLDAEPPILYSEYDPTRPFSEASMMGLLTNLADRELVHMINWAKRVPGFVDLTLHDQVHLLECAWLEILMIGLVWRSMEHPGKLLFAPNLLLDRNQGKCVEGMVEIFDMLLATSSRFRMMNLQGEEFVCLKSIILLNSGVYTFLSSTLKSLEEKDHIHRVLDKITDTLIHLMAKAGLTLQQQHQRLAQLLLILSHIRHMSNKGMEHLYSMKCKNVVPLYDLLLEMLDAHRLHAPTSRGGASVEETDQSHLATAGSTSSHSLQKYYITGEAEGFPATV

[2] = 1-Octanol/water partition coefficient, logP of the compound by HPLC analysis; assay type: physicochemical
[3] = Aqueous stability of the compound in PBS assessed as compound remaining at pH 7.4 incubated for 3 hrs by HPLC analysis; assay type: physicochemical; conditions: read-out: Stability
In short: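 Test compound at 0.1 mM in acetonitrile/PBS (5:95 v/v), held 3 h at 37 °C. Analysed by reversed-phase C18 HPLC with the column at 37.0 °C and UV detection at the peak wavelength between 220 and 240 nm. Residual % = peak area at 3 h / peak area at t0 × 100. Mean of triplicate runs.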

[4] = Dissociation constant, pKa of the compound by pH-metric method; assay type: physicochemical; conditions: in the assay text read “pH-dependent UV absorbance method” for “pH-metric method”
In short: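 Determined from the change in absorbance at λmax in pH-dependent UV spectra, recorded in 20:80 (w/w) methanol–phosphate buffer over pH 6.0–12.0. Meter pH corrected as pH* = pH(recorded) − 0.01. Triplicate measurements.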

Lipid bilayer = assay: Immobilized artificial membrane partition coefficient, logK-IAMex of the compound by HPLC analysis; assay type: physicochemical
In short: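 Run on an IAM.PC.DD2 column. Mobile phase was 0.01 M PBS, or acetonitrile (40% to 25% v/v in 5% steps) in 0.01 M PBS, at pH 7.4. Dead time was taken with methanol. The 100% aqueous value was obtained by linear extrapolation from the acetonitrile runs. Mean of triplicates.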

Estrogen receptor = target: T2, Estrogen receptor (Homo sapiens, UniProt P03372); assay: as §1; assay type: cell-based
T2 sequence (P03372 whole entry): T1 sequence (whole entry)

Row | Compound | Activity [1] | logP [2] | remaining at 3 h [3] [%] | pKa [4] | logK-IAMex (Lipid bilayer) | EC50 (Estrogen receptor) [µM]
1 | CC[P+](Bc1cccc(O)c1)(CC)CC | – | 3.47 | 99.7 | 11.3 | 1.59 | > 10
2 | Oc1ccc(B[P+](C2CCCCC2)(C2CCCCC2)C2CCCCC2)cc1 | inactive | 7.22 | – | – | – | –
3 | CC[P+](Bc1ccc(O)cc1)(CC)c1ccccc1 | inactive | 4.11 | 97.6 | 11.1 | 2.46 | –
4 | C[P+](C)(C)Bc1cccc(O)c1 | inactive | 2.55 | 100 | 11.3 | 0.81 | –
5 | CC[P+](Bc1cccc(O)c1)(CC)c1ccccc1 | – | 4.19 | 100 | 11.3 | 2.28 | 4.09
6 | CC(C)[P+](Bc1ccc(O)cc1)(c1ccccc1)C(C)C | – | 4.79 | – | – | – | > 10
7 | CCCC[P+](Bc1ccc(O)cc1)(CCCC)CCCC | inactive | 6.32 | – | – | – | –
8 | Oc1ccc(B[P+](C2CCCC2)(C2CCCC2)C2CCCC2)cc1 | inactive | 6.23 | – | – | – | –
9 | CC(C)[P+](Bc1cccc(O)c1)(c1ccccc1)C(C)C | – | 4.93 | – | – | – | 3.45
10 | Oc1ccc(B[P+](C2CC2)(C2CC2)C2CC2)cc1 | – | 3.8 | – | – | – | 2.68
11 | CCCC[P+](Bc1cccc(O)c1)(CCCC)CCCC | inactive | 6.43 | – | – | – | –
12 | C[P+](C)(Bc1cccc(O)c1)c1ccccc1 | – | 3.27 | 99 | 11.3 | 1.71 | > 10

More lines, now with the values ahead:

Row | Activity [1] | logP [2] | remaining at 3 h [3] [%] | pKa [4] | logK-IAMex (Lipid bilayer) | EC50 (Estrogen receptor) [µM] | Compound
13 | inactive | 3.18 | 94.5 | 11.2 | 1.91 | – | C[P+](C)(Bc1ccc(O)cc1)c1ccccc1
14 | – | 5.74 | 96.2 | 10.9 | 3.05 | – | C[Si](C)(Cc1ccc(O)cc1)c1ccccc1
15 | – | 4.36 | 92.5 | 10.8 | 2.22 | – | CC(C)(C)Cc1ccc(O)cc1
16 | – | 5.26 | 99 | 10.7 | 2.73 | – | CC(C)(Cc1ccc(O)cc1)c1ccccc1
17 | inactive | 2.44 | 99.9 | 11.3 | 0.8 | – | C[P+](C)(C)Bc1ccc(O)cc1
18 | – | 4.91 | 89.9 | 10.7 | 2.38 | 1.41 | C[Si](C)(C)Cc1ccc(O)cc1
19 | – | 4.56 | – | – | – | – | CC(C)[P+](Bc1ccc(O)cc1)(C(C)C)C(C)C
20 | – | 3.28 | 99.3 | 11 | 1.81 | – | CC[P+](Bc1ccc(O)cc1)(CC)CC
